TRPC6 inhibitor: mouse TRPC6 channel inhibitors, primary screen, cell-based, HEK293, membrane potential dye; Short transient receptor potential channel 6 (Mus musculus), Q61143; ACh-evoked depolarization; hits give low values; 1.1% of 310,000 active; B-score at 10 µM;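 active = B-score under library mean minus 3 SD, initial fluorescence not abnormally high, positive integrated signal ratio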;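 note: B-score derived from integrated fluorescence ratio over the kinetic read; more negative B-score means stronger inhibition of depolarization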
TRPC4 agonist: activators of mouse TRPC4 channel, primary screen, Fluo4 calcium, HEK293 TRPC4beta/mu-opioid cells | B-score at 10 µM | Short transient receptor potential channel 4 (Mus musculus), Q9QUQ5 | 0.49% of 310,000 active | Fluo4 calcium fluorescence; hits give high values;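 active = B-score above 5 SD of library B-scores, and initial fluorescence ratio not above library mean plus 5 SD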;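 note: positive B-score marks a calcium rise read as TRPC4 activation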
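Material: TRPC4beta and mu-opioid receptor HEK293 stable cells | Incubation: 45 min room-temperature Fluo4 loading, 110 s read | Detection: Kinetic Fluo4 calcium fluorescence | Measure: Integrated baseline-normalised fluorescence ratio, converted to per-well B score | Benchmarks: Low control buffer alone, high control maximal DAMGO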
TRPC4 block: inhibitors of mouse TRPC4 channel, primary screen, Fluo4 calcium, HEK293 TRPC4beta/mu-opioid cells | 0.39% of 300,000 active | B-score at 10 µM | Short transient receptor potential channel 4 (Mus musculus), Q9QUQ5 | DAMGO-evoked Fluo4 calcium flux; hits give low values;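 active = B-score over 3 SD under the library average, no early fluorescence shift, positive overall ratio signal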
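Material: HEK293 cells with stable TRPC4beta plus mu-opioid receptor expression / Probe or stimulus: DAMGO in two steps, submaximal then maximal / Compound: single concentration per test compound / Technique: kinetic Fluo4 fluorescence imaging of calcium influx / Read-out: per-well B score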
TRPC6 activator: mouse TRPC6 channel activators, primary screen, cell-based, HEK293, membrane potential dye. HEK293-TRPC6 membrane potential dye fluorescence; hits give high values. B-score at 10 µM. 0.13% of 310,000 active;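 active = B-score of the integrated fluorescence ratio above library mean plus 3 SD, and starting fluorescence ratio within library mean plus 5 SD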;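 note: higher score means more depolarization so channel activation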
TRPC4 potent: positive allosteric modulators of TRPC4, primary screen, cell-based, mouse TRPC4beta, HEK293 mu-opioid, Fluo-4 calcium. B-score at 10 µM. DAMGO EC20, Fluo-4 Ca2+ flux; hits give high values. 0.42% of 310,000 active. AID 2227, 2009;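 active = B-score of calcium response area above 5 SD of library B-scores, with initial fluorescence ratio within 5 SD of library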;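 note: B-score of integrated fluorescence ratio over time as area under calcium response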
TRPC4 spec 2: second selectivity test of TRPC6 inhibitors: effect on mouse TRPC4 | shares compounds with TRPC6 inhibitor | HEK293 TRPC4/MOR, membrane potential dye fluorescence; channel activated by saturating DAMGO dose | inhibition, % at 10 µM | 42% of 920 active | AID 2776;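 active = compounds whose fluorescence signal differed from control wells by over 3 SD, either direction, in both duplicate plates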
TRPC4 spec: mouse TRPC4 modulation by TRPC6 hits, confirmation, selectivity assay for TRPC6 inhibitor project, cell-based, HEK293 TRPC4/mu-opioid, membrane potential dye; membrane potential fluorescence; AID 2777, 2010; 61% of 920 active; shares compounds with TRPC6 inhibitor; activity change, negative = inhibition, % at 10 µM;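 active = rise or fall in signal beyond 3 SD of buffer-only wells in both replicate plates, either sign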;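 note: integrated kinetic ratio of fluorescence range over baseline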
HEK293 MPD ctr 2-1: nonspecific membrane potential effects, parental HEK293, confirmation, counter-screen for TRPC6 inhibitor project, cell-based, second counter screen. shares compounds with TRPC6 inhibitor. signal change vs control, % at 10 µM. AID 2779, 2010. parental HEK293 membrane potential dye fluorescence; maximal acetylcholine challenge after compound addition. 31% of 920 active;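 active = membrane potential signal moving either way by over 3 SD of the maximum-effect control, in both duplicate plates, meaning non-specific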
HEK293 MPD ctr-1: membrane potential modulation in parental HEK293, confirmation, counter-screen for TRPC6 inhibitor project, cell-based; shares compounds with TRPC6 inhibitor; parental HEK293 membrane potential dye fluorescence; membrane potential signal change, % at 10 µM; 60% of 920 active; AID 2780, 2010;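 active = membrane potential signal shifting up or down by more than 3 SD of buffer-only wells, on both duplicate plates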
HEK293 MPD ctr-2: parental HEK293 membrane potential modulation, confirmation, counter-screen for TRPC6 modulator project, cell-based; shares compounds with TRPC6 inhibitor; 51% of 2,400 active; membrane potential signal change, % at 10 µM; membrane potential dye fluorescence; AID 488924, 2010;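 active = membrane potential signal moves up or down beyond 5 SD from buffer-only wells, on both duplicate plates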
HEK293 MPD ctr 2-2: second counter-screen for TRPC6 modulators: effect in parental HEK293 cells. shares compounds with TRPC6 inhibitor. membrane potential dye fluorescence; after compound, maximal acetylcholine stimulation. inhibition, % at 10 µM. 14% of 2,400 active. AID 488926;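 active = membrane potential signal drops by more than 5 SD from the mean control signal, in both duplicate plates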;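 note: plate controls were acetylcholine ECmax control wells for no effect and buffer only wells for full effect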
TRPC4 ctr mod: TRPC4 modulation by TRPC6 hit compounds, confirmation, selectivity assay for TRPC6 modulator project, cell-based, HEK293 TRPC4/mu-opioid, membrane potential dye, mouse; AID 488927, 2010; shares compounds with TRPC6 inhibitor; percent change from control (negative = decrease, positive = increase), % at 10 µM; 69% of 2,400 active; membrane potential fluorescence;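 active = membrane potential signal moved up or down beyond 5 SD of buffer control wells, in both duplicate plates, actives on both sides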;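 note: plate controls were assay buffer wells for no effect and DAMGO maximal-effect wells for full effect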
TRPC4/MOR inh 2: second check of whether TRPC6 modulators also affect mouse TRPC4 | 55% of 2,400 active | AID 488928 | HEK293 TRPC4/mu-opioid, membrane potential dye fluorescence; stimulated with maximal-effect DAMGO | inhibition, % at 10 µM | shares compounds with TRPC6 inhibitor;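 active = drop in membrane potential signal beyond 5 SD of the control wells in both duplicate plates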;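 note: TRPC4 counter screen for TRPC6 hits run under conditions tuned for TRPC6 not TRPC4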
TRPC6 inh conf: mouse TRPC6 channel inhibitors, confirmation, HEK293 cells, membrane potential dye, duplicate. shares compounds with TRPC6 inhibitor. ACh-evoked depolarization. inhibition, % at 10 µM. 43% of 3,300 active. AID 488960, 2010;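 active = fluorescence ratio falls more than 5 SD below the full-stimulation control mean, in both duplicate runs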;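 note: integrated fluorescence ratio of peak minus minimum over baseline after agonist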
TRPC6 act conf: mouse TRPC6 channel activators, confirmation, HEK293 cells, membrane potential dye, duplicate; HEK293-TRPC6 membrane potential dye fluorescence, FDSS; 11% of 2,800 active; shares compounds with TRPC6 inhibitor; activation, % at 10 µM; AID 488961, 2010;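 active = ratio signal rise beyond 5 SD above unstimulated control wells' mean, seen in both duplicate runs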;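 note: plate controls were buffer EC0 wells for no effect and acetylcholine ECmax response for full effect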
* = called active by the depositor; i = inactive; · = no result shown. An excerpt weighted towards active compounds, which were near 2.3% of everything screened.

SMILES	TRPC6 inhibitor	TRPC4 agonist	TRPC4 block	TRPC6 activator	TRPC4 potent	HEK293 MPD ctr-2	HEK293 MPD ctr 2-2	TRPC4 ctr mod	TRPC4/MOR inh 2	TRPC6 inh conf	TRPC6 act conf	others
O=C(Nn1cnc2ccccc2c1=O)c1c(F)cccc1F	i	i	i	i	i	·	·	·	·	·	·
Cc1c(NS(=O)(=O)c2ccc(C(=O)NCc3ccccc3)cc2)c(=O)n(-c2ccccc2)n1C	i	i	i	i	i	·	·	·	·	·	·
N#C/C(=C/c1ccc(N2CCOCC2)o1)c1ccc(Br)cc1	i	i	i	25.3*	i	568.0%*	i	152.0%*	i	i	116.0%*
C=CCc1cccc(CNc2nc3ccccc3n2C(C)C)c1O	i	i	i	i	i	·	·	·	·	·	·
CCCOc1ccc(N2C(=O)CC(N(CCc3ccc(OC)cc3)C(=O)/C=C/C(=O)O)C2=O)cc1 (centres undefined)	-10.1*	i	i	i	i	·	·	·	·	i	i	TRPC4 spec 2=i;TRPC4 spec=i;HEK293 MPD ctr 2-1=i;HEK293 MPD ctr-1=i
COC(=O)[C@@]1(Cc2ccc(F)cc2)[C@H]2c3cc(C(=O)N(C)C)n(CCc4ccc(OC)c(Br)c4)c3C[C@H]2CN1C(=O)c1ccccc1	i	i	i	i	i	·	·	·	·	·	·
CS(=O)(=O)N(CC(=O)N1CCCC1)c1cccc(F)c1	i	i	i	i	i	·	·	·	·	·	·
C[N+](C)(C)CC/C=C1/c2ccccc2CSc2ccccc21	-5.53*	i	i	i	i	i	72.0%*	i	i	82.5%*	i
CC(=O)Nc1ccc(NC(=O)COC(=O)CCCc2c[nH]c3ccccc23)cc1	i	i	i	i	i	·	·	·	·	·	·
N#Cc1ccc(/C=C/C(=O)c2ccco2)cc1	i	i	i	i	i	·	·	·	·	·	·
Cc1noc(C)c1CSc1ccccc1C(=O)N1CCN(c2ccccc2)CC1	-6.91*	i	i	i	i	·	·	·	·	i	·	TRPC4 spec 2=i;TRPC4 spec=16.0%*;HEK293 MPD ctr 2-1=i;HEK293 MPD ctr-1=8.9%*
COc1cccc(OCc2cc(C(=O)N(Cc3ccccc3)CC3CC3)no2)c1	-5.16*	i	i	i	i	131.0%*	i	26.5%*	i	i	·
Nc1ccc(C(=O)OCc2nc3ccccc3s2)cc1	-7.85*	i	i	i	i	·	·	·	·	i	i	TRPC4 spec 2=i;TRPC4 spec=i;HEK293 MPD ctr 2-1=i;HEK293 MPD ctr-1=i
CCc1ccc(NC(=O)C(=O)N/N=C(\C)CC(=O)NCc2ccc(Cl)cc2)cc1	i	i	i	i	i	·	·	·	·	·	·
Cc1ccc(N2CC(C(=O)N3CCC(C(=O)NCCCOC(C)C)CC3)CC2=O)cc1 (centres undefined)	i	i	i	i	i	·	·	·	·	·	·
CCOC(=O)c1cnc2c(C)c(C)ccc2c1NCCN1CCOCC1	-5.8*	i	i	i	i	86.0%*	77.0%*	27.5%*	33.0%*	i	i
Cc1cc(C)c(OCCCCN2CCNCC2)c(C)c1	-5.72*	i	i	i	i	i	i	i	54.0%*	43.5%*	·
COc1ccc(S(=O)(=O)N2CCN(Cc3ccc4c(c3)OCO4)CC2)cc1	i	i	i	i	i	·	·	·	·	·	·
N#CC1=C(N)Oc2cc(N)ccc2C1c1ccc(F)cc1F (centres undefined)	i	64*	i	38.6*	i	121.0%*	i	i	i	i	27.0%*
CCc1cccc(OCC(=O)Nc2ccccc2N2CCCC2)c1	-6.1*	i	i	i	i	i	i	i	33.0%*	i	i
COCCCNc1nc2c(c(=O)n(Cc3ccc(OC)cc3)c(=O)n2C)n1C	i	i	i	i	i	·	·	·	·	·	·
O=C(c1cccc(Cl)c1)N1CCN(C2CCCCCC2)CC1	-5.68*	i	i	i	i	171.0%*	i	35.5%*	i	66.0%*	·
Cc1ccc(N2C(=O)CC(Sc3nc(C)cc(C)n3)C2=O)cc1 (centres undefined)	i	i	i	i	i	·	·	·	·	·	·

Source: PubChem (Johns Hopkins Ion Channel Center)
